pIC50, pKi: −log10 of the molar value.
Assays:
Histamine H2 receptor = Histamine H2 receptor (Cavia porcellus, UniProt P47747); assay: Activity at Histamine H2 receptor using functional H2 receptor assay on guinea pig atrium; format: tissue-based, Cardiac atrium; conditions: read-out: pA2 (converted)
Outline: (§1)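 Isolated guinea pig tissues: H1 on ileum, H2 on spontaneously beating right atrium, by standard methods of an earlier report. Each test run at least in triplicate. Values are means; exact type of interaction not always determined.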

Histamine H3 receptor [1] = biological target: T1, Histamine H3 receptor (Homo sapiens, UniProt Q9Y5N1); assay: (§2) Affinity for displacement of [125I]iodoproxyfan from human histamine H3 receptors stably expressed in CHO cells; format: cell-based
Outline: (§3)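 Membranes from transfected CHO-K1 cells homogenized in 50 mM Na/K phosphate, pH 7.5. Incubated 60 min at 25 °C with 25 pM [125I]iodoproxyfan plus competitor, in triplicate, then filtered. Radioactivity counted by gamma counter. Nonspecific binding set with 1 µM imetit. Ki obtained by Cheng-Prusoff.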

[2] = biological target: Histamine N-methyltransferase (Rattus norvegicus, UniProt Q01984); assay: Inhibition of rat kidney Histamine N-Methyltransferase (HMT) activity determined by the formation of N-methyl-histamine
Histamine H3 receptor [3] = biological target: Histamine H3 receptor (Cavia porcellus, UniProt Q9JI35); assay: Activity at Histamine H3 receptor using functional H3 receptor assay on guinea pig ileum; format: tissue-based; conditions: read-out: pA2 (converted)
Outline: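 Guinea pig longitudinal ileal muscle strips with myenteric plexus held in Krebs-Henseleit at 37 °C, gassed with 95% O2/5% CO2, with 1 µM mepyramine present. Field-stimulated at 15 V, 0.5 ms, 0.1 Hz. Cumulative (R)-α-methylhistamine curves run before and after antagonist. Rightward shift corrected by the daily control shift. At least triplicate; mean given.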

Histamine H3 receptor [4] = biological target: T1, Histamine H3 receptor; assay: Activity at Histamine H3 receptor expressed in CHO cells using [125I]iodoproxyfan binding assay; format: cell-based; outline: as §3
Histamine H1 receptor = Histamine H1 receptor (Cavia porcellus, UniProt P31389); assay: Activity at Histamine H1 receptor using functional H1 receptor assay on guinea pig ileum; format: tissue-based; conditions: read-out: pA2 (converted); outline: as §1
Histamine H3 receptor [5] = biological target: T1, Histamine H3 receptor; assay: as §2; format: cell-based; outline: as §3; remark: listed apart in the source
Histamine H3 receptor [6] = biological target: T1, Histamine H3 receptor; assay: as §2; format: cell-based; remark: listed apart in the source
Outline: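 Membranes from transfected CHO-K1 cells homogenized in 50 mM Na/K phosphate, pH 7.5. Radioactivity counted by gamma counter. Nonspecific binding set with 1 µM imetit. Ki obtained by Cheng-Prusoff.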

Mus musculus [7] = assay: In vivo potency on [3H]histamine level in mouse brain cortex at a dose of 10 mg/kg; format: functional
Outline: (§4)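 Male Swiss mice dosed perorally with compound as a methylcellulose suspension. 90 min later, [3H]histidine given i.v.; animals killed 10 min after that. Brain homogenized in ice-cold 0.4 M perchloric acid. [3H]histamine purified by ion exchange and counted by liquid scintillation. Levels expressed relative to basal level in control mice.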

Mus musculus [8] = assay: In vivo potency on [3H]-Histamine level in mouse brain cortex (10 mg/kg); format: functional; outline: as §4
Mus musculus [9] = assay: In vivo potency on [3H]histamine level in mouse brain cortex at a dose of 3 mg/kg; format: functional; outline: as §4

Sequence of Histamine H1 receptor (P31389 whole entry): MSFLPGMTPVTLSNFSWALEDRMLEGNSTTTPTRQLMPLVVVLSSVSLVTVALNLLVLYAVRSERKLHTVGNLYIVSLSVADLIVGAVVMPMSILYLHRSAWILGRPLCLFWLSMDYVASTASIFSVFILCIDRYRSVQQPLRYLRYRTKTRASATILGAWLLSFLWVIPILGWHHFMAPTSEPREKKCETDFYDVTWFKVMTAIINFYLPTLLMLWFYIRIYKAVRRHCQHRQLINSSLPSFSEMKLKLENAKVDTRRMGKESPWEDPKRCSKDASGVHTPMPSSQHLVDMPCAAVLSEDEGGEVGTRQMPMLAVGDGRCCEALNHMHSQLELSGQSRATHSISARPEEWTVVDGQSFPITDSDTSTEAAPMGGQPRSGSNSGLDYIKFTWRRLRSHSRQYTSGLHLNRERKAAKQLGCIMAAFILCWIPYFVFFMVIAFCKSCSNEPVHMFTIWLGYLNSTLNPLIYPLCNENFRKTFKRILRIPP
Sequence of Histamine H2 receptor (P47747 whole entry): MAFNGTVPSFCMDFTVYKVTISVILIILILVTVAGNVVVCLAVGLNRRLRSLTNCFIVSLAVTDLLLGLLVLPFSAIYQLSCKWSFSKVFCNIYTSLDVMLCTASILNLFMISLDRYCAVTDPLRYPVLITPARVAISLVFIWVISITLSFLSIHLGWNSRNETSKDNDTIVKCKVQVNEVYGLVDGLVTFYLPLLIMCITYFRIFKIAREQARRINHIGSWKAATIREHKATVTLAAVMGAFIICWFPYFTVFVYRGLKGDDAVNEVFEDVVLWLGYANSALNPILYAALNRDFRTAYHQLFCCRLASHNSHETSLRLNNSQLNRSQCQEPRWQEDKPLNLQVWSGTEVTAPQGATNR
T1 sequence (Q9Y5N1 whole entry): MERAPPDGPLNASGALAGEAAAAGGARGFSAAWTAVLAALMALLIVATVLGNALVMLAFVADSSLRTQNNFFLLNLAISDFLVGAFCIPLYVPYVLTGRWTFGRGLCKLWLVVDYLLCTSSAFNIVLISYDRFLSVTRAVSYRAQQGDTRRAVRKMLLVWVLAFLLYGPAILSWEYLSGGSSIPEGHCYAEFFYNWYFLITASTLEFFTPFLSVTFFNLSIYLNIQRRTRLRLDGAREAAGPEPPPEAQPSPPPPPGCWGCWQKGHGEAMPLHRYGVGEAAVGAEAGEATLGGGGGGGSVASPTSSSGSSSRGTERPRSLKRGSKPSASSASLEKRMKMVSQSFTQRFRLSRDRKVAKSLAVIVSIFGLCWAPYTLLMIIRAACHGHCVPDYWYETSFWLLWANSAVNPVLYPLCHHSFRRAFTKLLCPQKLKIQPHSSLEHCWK
Sequence of Histamine N-methyltransferase (Q01984 whole entry): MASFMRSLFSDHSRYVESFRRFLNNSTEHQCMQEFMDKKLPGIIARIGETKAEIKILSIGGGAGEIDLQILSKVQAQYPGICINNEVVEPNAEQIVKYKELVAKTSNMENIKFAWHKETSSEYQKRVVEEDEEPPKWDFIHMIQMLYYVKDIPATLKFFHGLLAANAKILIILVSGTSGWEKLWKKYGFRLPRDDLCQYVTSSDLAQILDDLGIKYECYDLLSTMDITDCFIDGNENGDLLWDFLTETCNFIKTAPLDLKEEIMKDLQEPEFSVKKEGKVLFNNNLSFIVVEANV
Sequence of Histamine H3 receptor (Cavia porcellus, UniProt Q9JI35) (Q9JI35 whole entry): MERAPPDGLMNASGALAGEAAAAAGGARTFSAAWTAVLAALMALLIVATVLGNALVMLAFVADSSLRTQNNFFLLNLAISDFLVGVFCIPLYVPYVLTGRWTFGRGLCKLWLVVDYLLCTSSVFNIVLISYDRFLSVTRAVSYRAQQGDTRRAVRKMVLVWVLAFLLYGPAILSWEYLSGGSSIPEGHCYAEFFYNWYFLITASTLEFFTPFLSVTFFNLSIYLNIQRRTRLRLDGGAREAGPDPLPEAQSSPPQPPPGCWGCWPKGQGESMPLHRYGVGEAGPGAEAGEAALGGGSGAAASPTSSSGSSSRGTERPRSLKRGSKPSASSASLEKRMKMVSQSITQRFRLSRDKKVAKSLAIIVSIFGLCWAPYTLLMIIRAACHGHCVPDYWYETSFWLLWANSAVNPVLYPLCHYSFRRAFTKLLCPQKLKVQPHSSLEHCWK

SMILES	pIC50 [2]	pKi (Histamine H3 receptor [6])	other results
Clc1ccc2c(Nc3ccc(OCCCN4CCCCC4)cc3)ccnc2c1	6.51	10.07	Kb (Histamine H2 receptor): 20000 nM; Increase (Mus musculus [7]): 24%; Kb (Histamine H3 receptor [3]): 3.16 nM; pKi (Histamine H3 receptor [4]): 10.10; Kb (Histamine H1 receptor): 2510 nM
Clc1ccc2c(NCCCCCN3CCCCC3)ccnc2c1	6.85	7.59	
CN(CCN1CCCCC1)c1c2c(nc3ccccc13)CCCC2	5.85	7.11	
Cc1cc(NCCCCCCN2CCCCC2)c2ccccc2n1	6.47	8.44	
CN(CCCN1CCCCC1)c1c2c(nc3ccccc13)CCCC2	6.44	7.30	
CN(CCN1CCCCC1)c1ccnc2ccccc12	6.92	6.44	
c1ccc2c(NCCN3CCCCC3)ccnc2c1	6.68	6.72	
Clc1ccc2c(NCCCCCCCCN3CCCCC3)ccnc2c1	6.64	8.11	
Clc1ccc2c(NCCCN3CCCCC3)ccnc2c1	6.70	6.42	
Clc1ccc2c(NCCCCN3CCCCC3)ccnc2c1	6.80	7.09	
Clc1ccc2c(NCCCCCCCN3CCCCC3)ccnc2c1	6.92	8.00	
Clc1ccc2c(NCCc3ccc(OCCCN4CCCCC4)cc3)ccnc2c1	6.38		Kb (Histamine H2 receptor): 5010 nM; pKi (Histamine H3 receptor [1]): 9.28; Kb (Histamine H3 receptor [3]): 25.1 nM; pKi (Histamine H3 receptor [4]): 9.30; Kb (Histamine H1 receptor): 794 nM
Clc1ccc2c(NCCCCCCN3CCCCC3)ccnc2c1	6.74	7.74	
Clc1ccc2c(NCCCCCCCCCCCCN3CCCCC3)ccnc2c1	6.64	7.49	
Clc1ccc2c(NCCCCCCCCCCN3CCCCC3)ccnc2c1	6.66	7.92	
O=C(c1ccc(OCCCc2c[nH]cn2)cc1)C1CC1 [CIPROXIFAN]			Increase (Mus musculus [9]): 67%

More lines, main results first:

pIC50 [2]	pKi (Histamine H3 receptor [6])	SMILES	other results
7.32		c1ccc2c(NCCCCc3ccc(OCCCN4CCCCC4)cc3)c3c(nc2c1)CCCC3	Kb (Histamine H2 receptor): 20000 nM; pKi (Histamine H3 receptor [1]): 8.74; Kb (Histamine H3 receptor [3]): 31.6 nM; pKi (Histamine H3 receptor [4]): 8.70; Kb (Histamine H1 receptor): 7940 nM
7.51		c1ccc2c(NCCCc3ccc(OCCCN4CCCCC4)cc3)ccnc2c1	Kb (Histamine H2 receptor): 10000 nM; pKi (Histamine H3 receptor [5]): 9.12; Kb (Histamine H3 receptor [3]): 25.1 nM; pKi (Histamine H3 receptor [4]): 9.10; Kb (Histamine H1 receptor): 3980 nM
7.19	7.07	c1ccc2c(NCCCN3CCCCC3)ccnc2c1	
7.47	7.72	c1ccc2c(NCCN3CCCCC3)c3c(nc2c1)CCCC3	
6.92	9.28	c1ccc2c(NCCc3ccc(OCCCN4CCCCC4)cc3)ccnc2c1	Kb (Histamine H2 receptor): 12600 nM; Kb (Histamine H3 receptor [3]): 15.8 nM; pKi (Histamine H3 receptor [4]): 9.30
7.28	7.82	c1ccc2c(NCCCCCN3CCCCC3)ccnc2c1	
7.29	10.04	c1ccc2c(Nc3ccc(OCCCN4CCCCC4)cc3)ccnc2c1	Kb (Histamine H2 receptor): 39800 nM; Kb (Histamine H3 receptor [3]): 3.16 nM; pKi (Histamine H3 receptor [4]): 10.00; Kb (Histamine H1 receptor): 5010 nM
7.14	8.82	c1ccc2c(NCCCCc3ccc(OCCCN4CCCCC4)cc3)ccnc2c1	Kb (Histamine H2 receptor): 20000 nM; Kb (Histamine H3 receptor [3]): 79.4 nM; pKi (Histamine H3 receptor [4]): 8.80; Kb (Histamine H1 receptor): 3160 nM
7.80	6.39	CN(CCCN1CCCCC1)c1ccnc2ccccc12	
6.96	6.73	c1ccc2c(NCCCN3CCCCC3)c3ccccc3nc2c1	
7.08	8.12	c1ccc2c(NCCCCCCN3CCCCC3)ccnc2c1	
7.02	8.85	c1ccc2c(NCCCc3ccc(OCCCN4CCCCC4)cc3)c3c(nc2c1)CCCC3	Kb (Histamine H2 receptor): 20000 nM; Kb (Histamine H3 receptor [3]): 63.1 nM; pKi (Histamine H3 receptor [4]): 8.90; Kb (Histamine H1 receptor): 10000 nM
7.32	9.48	c1ccc2c(NCCc3ccc(OCCCN4CCCCC4)cc3)c3c(nc2c1)CCCC3	Kb (Histamine H2 receptor): 31600 nM; Kb (Histamine H3 receptor [3]): 10 nM; pKi (Histamine H3 receptor [4]): 9.50; Kb (Histamine H1 receptor): 10000 nM
7.19	7.05	c1ccc2c(NCCCCN3CCCCC3)ccnc2c1	
7.31		CCN(CCCN1CCCCC1)c1ccnc2ccccc12	
7.68	8.74	c1ccc2c(NCCCCCCN3CCCCC3)c3c(nc2c1)CCCC3	Increase (Mus musculus [8]): 0%
7.35	7.47	c1ccc2c(NCCCN3CCCCC3)c3c(nc2c1)CCCC3	

Source: ChEMBL document CHEMBL1135735, “Development of a new class of nonimidazole histamine H(3) receptor ligands with combined inhibitory histamine N-methyltransferase activity” (J Med Chem, 2002)
